# From ChEMBL document CHEMBL4219120, “Synthesis and SAR study of new hydroxy and chloro-substituted 2,4-diphenyl 5H-chromeno[4,3-b]pyridines as selective topoisomerase IIα-targeting anticancer agents” (Bioorg Med Chem, 2018)
# Structures can show the parent of a compound that is named as a salt. Activity calls are given as the source filed them. The rule behind the calls is not given here.
# Target: DNA topoisomerase 2-alpha (Homo sapiens) (UniProt P11388)
# Test: Inhibition of recombinant human topoisomerase 2alpha assessed as decrease in relaxation of supercoiled pBR322 DNA at 100 uM after 30 mins by agarose gel electrophoresis relative to control
# Settings: not given
# How it was run: (§1)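 Recombinant human topo IIα (1 unit) with 100 ng supercoiled pBR322 in 10 mM Tris-HCl pH 7.9, 50 mM NaCl, 50 mM KCl, 5 mM MgCl2, 1 mM EDTA, 1 mM ATP, 15 µg/mL BSA, 30 min at 37 °C. Quenched with 7 mM EDTA. 0.8% agarose/TAE gel, 50 V, 1 h; EtBr stain; UV densitometry. Compounds came from 20 mM DMSO stocks. 20 µM was tested only when inhibition at 100 µM exceeded 30%. Etoposide was the positive control.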
# Sequence of DNA topoisomerase 2-alpha (Homo sapiens) (P11388 whole entry): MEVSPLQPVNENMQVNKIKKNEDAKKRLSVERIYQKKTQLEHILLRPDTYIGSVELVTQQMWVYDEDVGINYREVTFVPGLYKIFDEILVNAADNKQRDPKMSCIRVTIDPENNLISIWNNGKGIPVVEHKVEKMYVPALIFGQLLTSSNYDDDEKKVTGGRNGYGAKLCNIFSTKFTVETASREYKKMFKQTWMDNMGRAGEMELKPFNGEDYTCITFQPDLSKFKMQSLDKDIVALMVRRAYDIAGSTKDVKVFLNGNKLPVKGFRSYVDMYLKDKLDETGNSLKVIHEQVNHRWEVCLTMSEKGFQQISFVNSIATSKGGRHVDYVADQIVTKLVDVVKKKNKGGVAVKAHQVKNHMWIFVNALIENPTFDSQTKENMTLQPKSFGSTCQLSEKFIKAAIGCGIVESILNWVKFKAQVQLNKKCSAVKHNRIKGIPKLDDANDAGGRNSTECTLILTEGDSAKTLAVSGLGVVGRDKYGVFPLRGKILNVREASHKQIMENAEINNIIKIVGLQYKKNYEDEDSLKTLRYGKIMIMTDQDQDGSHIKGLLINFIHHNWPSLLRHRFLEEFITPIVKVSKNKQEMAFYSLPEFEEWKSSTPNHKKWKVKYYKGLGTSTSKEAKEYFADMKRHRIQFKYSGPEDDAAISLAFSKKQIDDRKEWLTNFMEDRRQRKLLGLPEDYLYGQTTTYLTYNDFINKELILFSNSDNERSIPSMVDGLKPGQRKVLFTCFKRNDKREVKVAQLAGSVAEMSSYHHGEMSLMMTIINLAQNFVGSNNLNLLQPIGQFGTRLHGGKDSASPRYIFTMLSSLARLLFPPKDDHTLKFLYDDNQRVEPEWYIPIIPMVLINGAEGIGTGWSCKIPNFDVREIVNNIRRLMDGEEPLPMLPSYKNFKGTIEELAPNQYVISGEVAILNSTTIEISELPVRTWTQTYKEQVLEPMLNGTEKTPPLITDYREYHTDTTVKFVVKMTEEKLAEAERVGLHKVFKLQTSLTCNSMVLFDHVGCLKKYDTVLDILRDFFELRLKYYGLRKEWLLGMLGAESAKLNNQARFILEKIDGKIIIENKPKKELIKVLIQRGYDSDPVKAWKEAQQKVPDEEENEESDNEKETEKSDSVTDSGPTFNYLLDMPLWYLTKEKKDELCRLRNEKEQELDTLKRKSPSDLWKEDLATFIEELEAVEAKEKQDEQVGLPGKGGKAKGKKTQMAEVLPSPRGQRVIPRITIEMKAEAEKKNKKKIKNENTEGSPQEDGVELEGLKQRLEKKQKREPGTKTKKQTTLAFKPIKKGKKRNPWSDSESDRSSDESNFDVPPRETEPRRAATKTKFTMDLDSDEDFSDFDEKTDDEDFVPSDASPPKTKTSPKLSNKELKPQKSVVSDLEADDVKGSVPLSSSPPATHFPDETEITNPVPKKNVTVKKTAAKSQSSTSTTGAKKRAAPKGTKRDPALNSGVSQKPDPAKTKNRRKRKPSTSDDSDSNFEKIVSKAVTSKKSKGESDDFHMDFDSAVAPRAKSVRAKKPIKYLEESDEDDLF
row,inhibition [%],SMILES
1,18.9,Oc1ccccc1-c1cc(-c2cccc(Cl)c2)c2c(n1)-c1ccccc1OC2
2,84,Oc1cccc(-c2cc(-c3cccc(Cl)c3)nc3c2COc2ccccc2-3)c1

# Target: DNA topoisomerase 2-alpha (Homo sapiens) (UniProt P11388)
# Test: Inhibition of recombinant human topoisomerase 2alpha assessed as decrease in relaxation of supercoiled pBR322 DNA at 20 uM after 30 mins by agarose gel electrophoresis relative to control
# Settings: not given
# How it was run: as §1
row,inhibition [%],SMILES
1,63.7,Oc1cccc(-c2cc(-c3cccc(Cl)c3)nc3c2COc2ccccc2-3)c1

# Target: T1, DNA topoisomerase 1 (Homo sapiens) (UniProt P11387)
# T1 sequence (whole entry): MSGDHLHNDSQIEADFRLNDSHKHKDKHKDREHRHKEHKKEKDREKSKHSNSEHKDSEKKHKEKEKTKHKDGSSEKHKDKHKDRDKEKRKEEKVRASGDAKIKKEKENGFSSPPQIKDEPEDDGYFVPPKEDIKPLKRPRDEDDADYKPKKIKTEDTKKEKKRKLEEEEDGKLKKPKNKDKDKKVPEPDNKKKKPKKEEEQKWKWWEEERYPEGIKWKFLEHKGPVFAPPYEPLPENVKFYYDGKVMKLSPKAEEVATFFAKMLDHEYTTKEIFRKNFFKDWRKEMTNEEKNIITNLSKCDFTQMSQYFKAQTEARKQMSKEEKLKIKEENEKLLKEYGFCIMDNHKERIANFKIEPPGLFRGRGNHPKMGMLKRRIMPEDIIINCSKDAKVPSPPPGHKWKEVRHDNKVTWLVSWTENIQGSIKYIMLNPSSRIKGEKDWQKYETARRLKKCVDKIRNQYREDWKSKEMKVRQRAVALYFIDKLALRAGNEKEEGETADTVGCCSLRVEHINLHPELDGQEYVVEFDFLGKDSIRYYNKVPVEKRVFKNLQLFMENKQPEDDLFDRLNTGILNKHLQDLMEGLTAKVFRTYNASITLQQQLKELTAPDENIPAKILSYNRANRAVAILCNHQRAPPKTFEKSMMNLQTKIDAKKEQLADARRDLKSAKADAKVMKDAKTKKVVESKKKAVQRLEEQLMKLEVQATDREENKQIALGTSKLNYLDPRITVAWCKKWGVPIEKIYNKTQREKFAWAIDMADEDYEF
# Test: Inhibition of recombinant human topoisomerase 1 assessed as decrease in relaxation of supercoiled pBR322 DNA at 100 uM after 30 mins by agarose gel electrophoresis relative to control
# Settings: not given
# How it was run: (§2)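 Supercoiled pBR322 (100 ng) with 1 unit recombinant human topo I in 10 mM Tris-HCl pH 7.9, 150 mM NaCl, 0.1% BSA, 0.1 mM spermidine, 5% glycerol, 30 min at 37 °C. Stopped with SDS/dye stop solution. Run on 0.8% agarose in TAE, 50 V, 1 h; EtBr-stained; bands quantitated under UV. Compounds came from 20 mM DMSO stocks. 20 µM was tested only when inhibition at 100 µM exceeded 30%. Camptothecin was the positive control.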
row,inhibition [%],SMILES
1,21.1,Oc1ccccc1-c1cc(-c2cccc(Cl)c2)c2c(n1)-c1ccccc1OC2
2,30,Oc1cccc(-c2cc(-c3cccc(Cl)c3)nc3c2COc2ccccc2-3)c1

# Target: T1, DNA topoisomerase 1 (Homo sapiens)
# Test: Inhibition of recombinant human topoisomerase 1 assessed as decrease in relaxation of supercoiled pBR322 DNA at 20 uM after 30 mins by agarose gel electrophoresis relative to control
# Settings: not given
# How it was run: as §2
row,inhibition,SMILES
1,inactive,Oc1cccc(-c2cc(-c3cccc(Cl)c3)nc3c2COc2ccccc2-3)c1

# Test system: HCT-15
# Test: Antiproliferative activity against human HCT15 cells after 72 hrs by CCK-8 assay
# Type: functional, cell-based
# Settings: HCT-15, 72 h
# How it was run: (§3)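 Cells seeded at 2-4 x 10^4 per well and grown overnight in medium with 10% FBS (37 °C, 5% CO2). After 4 h FBS starvation, medium was replaced with medium containing graded compound concentrations for 72 h. CCK-8 was added for 4 h more, then absorbance read at 450 nm. IC50 came from a four-parameter logistic fit. Mean ± S.D. of three experiments, each in triplicate.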
row,IC50 [nM],SMILES
1,2450,COc1cc([C@@H]2c3cc4c(cc3[C@@H](O[C@@H]3O[C@@H]5CO[C@@H](C)O[C@H]5[C@H](O)[C@H]3O)[C@H]3COC(=O)[C@H]23)OCO4)cc(OC)c1O [ETOPOSIDE]
2,730,COc1cccc2c1C(=O)c1c(O)c3c(c(O)c1C2=O)C[C@@](O)(C(=O)CO)C[C@@H]3O[C@H]1C[C@H](N)[C@H](O)[C@H](C)O1 [DOXORUBICIN HYDROCHLORIDE]
3,> 50000,Oc1ccccc1-c1cc(-c2cccc(Cl)c2)c2c(n1)-c1ccccc1OC2
4,2130,Oc1cccc(-c2cc(-c3cccc(Cl)c3)nc3c2COc2ccccc2-3)c1

row,SMILES,IC50 [nM]
1,CC[C@@]1(O)C(=O)OCc2c1cc1n(c2=O)Cc2cc3ccccc3nc2-1 [CAMPTOTHECIN],20

# Test system: T47D
# Test: Antiproliferative activity against human T47D cells after 72 hrs by CCK-8 assay
# Type: functional, cell-based
# Settings: not given
# How it was run: as §3
row,IC50 [nM],SMILES
1,320,COc1cc([C@@H]2c3cc4c(cc3[C@@H](O[C@@H]3O[C@@H]5CO[C@@H](C)O[C@H]5[C@H](O)[C@H]3O)[C@H]3COC(=O)[C@H]23)OCO4)cc(OC)c1O [ETOPOSIDE]
2,> 50000,Oc1ccccc1-c1cc(-c2cccc(Cl)c2)c2c(n1)-c1ccccc1OC2
3,720,Oc1cccc(-c2cc(-c3cccc(Cl)c3)nc3c2COc2ccccc2-3)c1

row,SMILES,IC50 [nM]
1,CC[C@@]1(O)C(=O)OCc2c1cc1n(c2=O)Cc2cc3ccccc3nc2-1 [CAMPTOTHECIN],490

# Test system: HeLa
# Test: Antiproliferative activity against human HeLa cells after 72 hrs by CCK-8 assay
# Type: functional, cell-based
# Settings: not given
# How it was run: as §3
row,IC50 [nM],SMILES
1,1700,COc1cccc2c1C(=O)c1c(O)c3c(c(O)c1C2=O)C[C@@](O)(C(=O)CO)C[C@@H]3O[C@H]1C[C@H](N)[C@H](O)[C@H](C)O1 [DOXORUBICIN HYDROCHLORIDE]
2,> 50000,Oc1ccccc1-c1cc(-c2cccc(Cl)c2)c2c(n1)-c1ccccc1OC2
3,680,Oc1cccc(-c2cc(-c3cccc(Cl)c3)nc3c2COc2ccccc2-3)c1

row,SMILES,IC50 [nM]
1,CC[C@@]1(O)C(=O)OCc2c1cc1n(c2=O)Cc2cc3ccccc3nc2-1 [CAMPTOTHECIN],130

# Target: DNA topoisomerase 2-alpha (Homo sapiens) (UniProt P11388)
# Test: Inhibition of recombinant human topoisomerase 2alpha assessed as decrease in relaxation of supercoiled pBR322 DNA at 100 uM after 30 mins by agarose gel electrophoresis relative to etoposide
# Settings: not given
row,SMILES,fold change (FC)
1,Oc1ccccc1-c1cc(-c2cccc(Cl)c2)nc2c1oc1ccccc12,0.97
2,Oc1cccc(-c2cc(-c3ccccc3Cl)nc3c2oc2ccccc23)c1,0.95
3,Oc1ccccc1-c1cc(-c2ccccc2Cl)nc2c1oc1ccccc12,0.98
4,Oc1cccc(-c2cc(-c3cccc(Cl)c3)nc3c2COc2ccccc2-3)c1,1.26

# The remaining lines, values ahead:
row,fold change (FC),SMILES
1,1.15,Oc1ccc(-c2cc(-c3ccc(Cl)cc3)nc3c2oc2ccccc23)cc1
2,0.98,Oc1cccc(-c2cc(-c3cccc(Cl)c3)nc3c2oc2ccccc23)c1
3,1.01,Oc1ccc(-c2cc(-c3cccc(Cl)c3)nc3c2oc2ccccc23)cc1
4,1.01,Oc1cccc(-c2cc(-c3ccc(Cl)cc3)nc3c2oc2ccccc23)c1
5,0.99,Oc1ccccc1-c1cc(-c2ccc(Cl)cc2)nc2c1oc1ccccc12
6,1.07,Oc1ccc(-c2cc(-c3ccccc3Cl)nc3c2oc2ccccc23)cc1

# Target: DNA topoisomerase 2-alpha (Homo sapiens) (UniProt P11388)
# Test: Inhibition of recombinant human topoisomerase 2alpha assessed as decrease in relaxation of supercoiled pBR322 DNA at 20 uM after 30 mins by agarose gel electrophoresis relative to etoposide
# Settings: not given
row,SMILES,fold change (FC)
1,Oc1ccccc1-c1cc(-c2cccc(Cl)c2)nc2c1oc1ccccc12,0.91
2,Oc1cccc(-c2cc(-c3ccccc3Cl)nc3c2oc2ccccc23)c1,0.42
3,Oc1ccccc1-c1cc(-c2ccccc2Cl)nc2c1oc1ccccc12,0.62
4,Oc1cccc(-c2cc(-c3cccc(Cl)c3)nc3c2COc2ccccc2-3)c1,1.79

# Further lines, results first:
row,fold change (FC),SMILES
1,1.75,Oc1ccc(-c2cc(-c3ccc(Cl)cc3)nc3c2oc2ccccc23)cc1
2,0.65,Oc1cccc(-c2cc(-c3cccc(Cl)c3)nc3c2oc2ccccc23)c1
3,0.77,Oc1ccc(-c2cc(-c3cccc(Cl)c3)nc3c2oc2ccccc23)cc1
4,0.27,Oc1cccc(-c2cc(-c3ccc(Cl)cc3)nc3c2oc2ccccc23)c1
5,0.63,Oc1ccccc1-c1cc(-c2ccc(Cl)cc2)nc2c1oc1ccccc12
6,0.56,Oc1ccc(-c2cc(-c3ccccc3Cl)nc3c2oc2ccccc23)cc1

# Target: T1, DNA topoisomerase 1 (Homo sapiens)
# Test: Inhibition of recombinant human topoisomerase 1 assessed as decrease in relaxation of supercoiled pBR322 DNA at 100 uM after 30 mins by agarose gel electrophoresis relative to camptothecin
# Settings: not given
row,SMILES,fold change (FC)
1,Oc1ccccc1-c1cc(-c2cccc(Cl)c2)nc2c1oc1ccccc12,1.01
2,Oc1cccc(-c2cc(-c3ccccc3Cl)nc3c2oc2ccccc23)c1,1.22
3,Oc1ccccc1-c1cc(-c2ccccc2Cl)nc2c1oc1ccccc12,0.18
4,Oc1cccc(-c2cc(-c3cccc(Cl)c3)nc3c2COc2ccccc2-3)c1,0.36

# Next, values leading:
row,fold change (FC),SMILES
1,1.62,Oc1ccc(-c2cc(-c3ccc(Cl)cc3)nc3c2oc2ccccc23)cc1
2,1.12,Oc1cccc(-c2cc(-c3cccc(Cl)c3)nc3c2oc2ccccc23)c1
3,1.56,Oc1ccc(-c2cc(-c3cccc(Cl)c3)nc3c2oc2ccccc23)cc1
4,1.32,Oc1cccc(-c2cc(-c3ccc(Cl)cc3)nc3c2oc2ccccc23)c1
5,1.39,Oc1ccccc1-c1cc(-c2ccc(Cl)cc2)nc2c1oc1ccccc12
6,1.39,Oc1ccc(-c2cc(-c3ccccc3Cl)nc3c2oc2ccccc23)cc1

# Target: T1, DNA topoisomerase 1 (Homo sapiens)
# Test: Inhibition of recombinant human topoisomerase 1 assessed as decrease in relaxation of supercoiled pBR322 DNA at 20 uM after 30 mins by agarose gel electrophoresis relative to camptothecin
# Settings: not given
row,SMILES,fold change (FC)
1,Oc1ccccc1-c1cc(-c2cccc(Cl)c2)nc2c1oc1ccccc12,0.38
2,Oc1cccc(-c2cc(-c3ccccc3Cl)nc3c2oc2ccccc23)c1,0.98
3,Oc1cccc(-c2cc(-c3cccc(Cl)c3)nc3c2COc2ccccc2-3)c1,inactive

# Results, then the compound that gave them:
row,fold change (FC),SMILES
1,1.4,Oc1ccc(-c2cc(-c3ccc(Cl)cc3)nc3c2oc2ccccc23)cc1
2,2.02,Oc1cccc(-c2cc(-c3cccc(Cl)c3)nc3c2oc2ccccc23)c1
3,1.29,Oc1ccc(-c2cc(-c3cccc(Cl)c3)nc3c2oc2ccccc23)cc1
4,2.09,Oc1cccc(-c2cc(-c3ccc(Cl)cc3)nc3c2oc2ccccc23)c1
5,0.93,Oc1ccccc1-c1cc(-c2ccc(Cl)cc2)nc2c1oc1ccccc12
6,1.99,Oc1ccc(-c2cc(-c3ccccc3Cl)nc3c2oc2ccccc23)cc1
